SMILES strings stand for the structures.

The target in experiment [1] is T1, Oxytocin receptor (Rattus norvegicus, UniProt P70536).
T1 sequence (P70536 whole entry): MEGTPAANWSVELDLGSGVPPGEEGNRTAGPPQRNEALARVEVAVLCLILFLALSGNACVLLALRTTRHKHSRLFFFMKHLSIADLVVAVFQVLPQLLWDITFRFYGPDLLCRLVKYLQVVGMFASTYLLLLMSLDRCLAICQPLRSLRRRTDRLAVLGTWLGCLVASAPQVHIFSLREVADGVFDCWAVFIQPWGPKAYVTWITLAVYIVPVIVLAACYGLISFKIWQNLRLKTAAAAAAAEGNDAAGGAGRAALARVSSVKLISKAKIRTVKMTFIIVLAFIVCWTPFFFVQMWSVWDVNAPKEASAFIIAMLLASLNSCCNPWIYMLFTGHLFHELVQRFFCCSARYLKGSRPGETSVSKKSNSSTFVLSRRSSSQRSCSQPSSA
The experiment can be described thus: ChEBML_145031. From the text: Tested against rat uterine OT receptor

Experiment [2] deals with T2, Vasopressin V1a/V1b receptor (Rattus norvegicus, UniProt P30560+P48974). The experiment can be described thus: ChEBML_211079. From the text:
(§1) Inhibition of radioligand [3H]AVP binding to the vasopressin V1 receptor in rat liver tissue

The target of experiment [3] is T1, Oxytocin receptor. The experiment can be described thus: Inhibition of radioligand [3H]oxytocin binding at the oxytocin (OT) receptor in rat uterine tissue. The method in brief: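 Uteri taken from rats given diethylstilbestrol dipropionate (0.3 mg/kg ip, 18–24 h before), crude membranes. 1 nM [3H]OT (30–60 Ci/mmol), equilibrium 60 min at 22 °C in 50 mM Tris-HCl, 5 mM MgCl2, 0.1% BSA, pH 7.4. Nonspecific binding with 1 mM unlabeled OT. Filtered on glass fiber. Initial single-concentration screen, then IC50 from seven concentrations by linear regression.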

Experiment [4] has as its target T2, Vasopressin V1a/V1b receptor. Described as §1. In outline:
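Crude membranes from male rat liver (V1 sites) competed with 1 nM [3H]AVP (80–90 Ci/mmol). Equilibrium 30 min, 30 °C, buffer 100 mM Tris-HCl, 5 mM MgCl2, 0.1% BSA, 50 μM PMSF, 50 μg/mL bacitracin, pH 8.0. 10 μM unlabeled AVP for nonspecific binding. Filtration through glass-fiber filters. IC50 from linear regression over seven concentrations.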

The target in a further experiment is Vasopressin V2 receptor (Rattus norvegicus, UniProt Q00788). The experiment can be described thus: Inhibition of radioligand [3H]-AVP binding to the vasopressin V2 receptor in rat kidney tissue. In outline:
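[3H]AVP (80–90 Ci/mmol) at 2 nM competed on crude membranes from male rat kidney medulla (V2 sites). Equilibrium 30 min at 30 °C in 100 mM Tris-HCl, 5 mM MgCl2, 0.1% BSA, 50 μM PMSF, 50 μg/mL bacitracin, pH 8.0. Nonspecific binding with 10 μM unlabeled AVP. Glass-fiber filtration. IC50 by linear regression of % inhibition vs log concentration, seven concentrations.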

T2 sequence (P30560 whole entry): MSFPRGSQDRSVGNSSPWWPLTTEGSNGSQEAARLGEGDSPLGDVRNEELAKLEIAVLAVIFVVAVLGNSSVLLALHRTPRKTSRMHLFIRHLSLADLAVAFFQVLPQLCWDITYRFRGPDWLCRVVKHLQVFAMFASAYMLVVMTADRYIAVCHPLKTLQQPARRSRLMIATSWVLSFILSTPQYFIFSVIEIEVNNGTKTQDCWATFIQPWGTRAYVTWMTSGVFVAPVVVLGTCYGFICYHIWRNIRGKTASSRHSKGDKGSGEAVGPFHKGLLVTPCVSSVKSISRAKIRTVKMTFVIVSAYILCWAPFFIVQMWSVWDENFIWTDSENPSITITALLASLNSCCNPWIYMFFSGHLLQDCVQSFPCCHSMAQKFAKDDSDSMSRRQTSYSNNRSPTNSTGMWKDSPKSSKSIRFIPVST
T2 sequence (P48974 whole entry): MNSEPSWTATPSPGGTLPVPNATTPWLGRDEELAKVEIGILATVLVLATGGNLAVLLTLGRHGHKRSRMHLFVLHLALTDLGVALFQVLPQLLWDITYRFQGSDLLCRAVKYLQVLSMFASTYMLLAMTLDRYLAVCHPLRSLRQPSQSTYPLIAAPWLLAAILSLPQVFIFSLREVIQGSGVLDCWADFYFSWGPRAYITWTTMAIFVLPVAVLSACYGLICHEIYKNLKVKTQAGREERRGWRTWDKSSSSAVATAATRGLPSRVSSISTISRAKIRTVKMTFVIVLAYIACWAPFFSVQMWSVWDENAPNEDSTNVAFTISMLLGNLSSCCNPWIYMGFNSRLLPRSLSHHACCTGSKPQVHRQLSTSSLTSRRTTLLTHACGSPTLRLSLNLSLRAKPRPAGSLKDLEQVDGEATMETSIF
Sequence of Vasopressin V2 receptor (Q00788 whole entry): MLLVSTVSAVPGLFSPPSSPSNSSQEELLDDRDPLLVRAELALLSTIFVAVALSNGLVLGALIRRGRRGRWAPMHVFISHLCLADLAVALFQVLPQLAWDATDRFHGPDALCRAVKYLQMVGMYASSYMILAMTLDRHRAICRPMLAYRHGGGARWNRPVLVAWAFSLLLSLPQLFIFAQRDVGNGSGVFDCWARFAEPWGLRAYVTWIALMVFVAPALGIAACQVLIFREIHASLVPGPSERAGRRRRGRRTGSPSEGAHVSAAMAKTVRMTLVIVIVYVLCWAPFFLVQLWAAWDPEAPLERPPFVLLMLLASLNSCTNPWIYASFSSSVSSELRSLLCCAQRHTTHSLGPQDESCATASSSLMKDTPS

Turning to `CC1(C)[C@@H]2CC[C@@]1(CS(=O)(=O)N1CCC3(CCc4ccccc43)CC1)[C@@H](n1c(O)c(Cc3cnc[nH]3)[nH]c1=O)C2` [3-[7,7-dimethyl-1-spiro[2,3-dihydro-1H-indene-1,4'-(hexahydropyridine)]-1-ylsulfonylmethyl-(1S,2S,4R)-bicyclo[2.2.1]hept-2-yl]-5-(1H-4-imidazolylmethyl)tetrahydro-1H-2,4-imidazoledione], the IC50 (usually the concentration that inhibits the measured activity by half) at Oxytocin receptor [1] came to 13 nM; in experiment [2], 420 nM; at Oxytocin receptor [3], 13 nM; in experiment [4] it was 420 nM; at Vasopressin V2 receptor, 1500 nM.

The values are drawn from BindingDB's records for doi:10.1021/jm00077a002 (Merck Research Laboratories, 1994).
